Reference: ChEMBL document CHEMBL3272140, “Structure and antitumor activity relationship of 2-arylidene-4-cyclopentene-1, 3-diones and 2-arylideneindan-1, 3-diones” (J Med Chem, 1976)

Experiments:
Sarcoma-180 [1] = assay: Antitumor activity against mouse ascites Sarcoma 180 cells allografted in ddN mouse assessed as percentage of total packed cell volume ratio at 100 mg/kg/day for 5 days administered 24 hrs after tumor inoculation measured 7th day after tumor inoculation; format: functional
Summary of the method: (§1)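 Compound given by injection once daily for 5 days, beginning 24 h after S-180 tumor inoculation. Antitumor activity was scored from the total packed cell volume ratio (TPCV %) on day 7 after inoculation.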

Sarcoma-180 [2] = assay: Antitumor activity against mouse ascites Sarcoma 180 cells allografted in ddN mouse assessed as percentage of total packed cell volume ratio at 10 mg/kg/day for 5 days administered 24 hrs after tumor inoculation measured 7th day after tumor inoculation; format: functional; summary of the method: as §1
Mus musculus = assay: Toxicity in mouse ascites sarcoma 180 cells allografted ddN mouse at 3 mg/kg/day for 5 days administered 24 hrs after tumor inoculation measured 7th day after tumor inoculation; format: organism-based; details: in vivo
Sarcoma-180 [3] = assay: Antitumor activity against mouse ascites Sarcoma 180 cells allografted in ddN mouse assessed as percentage of total packed cell volume ratio at 3 mg/kg/day for 5 days administered 24 hrs after tumor inoculation measured 7th day after tumor inoculation; format: functional; summary of the method: as §1

| SMILES | Activity (Sarcoma-180 [1]) [%] | other results |
| --- | --- | --- |
| COc1cc(/C=C2\CCC/C(=C\c3cc(OC)c(OCc4ccccc4)c(OC)c3)C2=O)cc(OC)c1OCc1ccccc1 | 66 | – |
| COc1ccc(C=C2C(=O)c3ccccc3C2=O)cc1 | 66 | – |
| COc1cc(/C=C2\CCC(C)/C(=C\c3ccc(OCc4ccccc4)c(OC)c3)C2=O)ccc1OCc1ccccc1 (stereo not given) | 66 | – |
| COc1cc(C=C2C(=O)C=CC2=O)cc(OC)c1OC | – | Activity (Sarcoma-180 [2]): 0% |
| COc1cc(/C=C2\CC(C)C/C(=C\c3cc(OC)c(O)c(OC)c3)C2=O)cc(OC)c1O (stereo not given) | 66 | – |
| COc1cc(/C=C2\CC/C(=C\c3cc(OC)c(O)c(OC)c3)C2=O)cc(OC)c1O | 66 | – |
| COc1ccc(C=C2C(=O)C=CC2=O)cc1OC | – | Activity (Sarcoma-180 [2]): 0% |
| COc1ccc(C=C2C(=O)C=CC2=O)cc1 | – | Activity (Sarcoma-180 [2]): 0% |
| COc1cc(C=C2C(=O)c3ccccc3C2=O)cc(OC)c1OCc1ccccc1 | 66 | – |
| COc1ccc(C=C2C(=O)c3ccccc3C2=O)cc1O | 41 | – |
| COc1cc(/C=C2\CC(C)C/C(=C\c3ccc(O)c(OC)c3)C2=O)ccc1O (stereo not given) | 66 | – |
| COc1cc(/C=C2\CC(C)C/C(=C\c3cc(OC)c(OCc4ccccc4)c(OC)c3)C2=O)cc(OC)c1OCc1ccccc1 (stereo not given) | 66 | – |
| COc1cc(C=C2C(=O)C=CC2=O)ccc1OCc1ccccc1 | – | Activity (Sarcoma-180 [2]): 11% |
| O=C1C=CC(=O)C1 | – | Activity (Mus musculus): Toxic |
| COc1cc(/C=C2\CCC(C)/C(=C\c3cc(OC)c(OC)c(OC)c3)C2=O)cc(OC)c1OC (stereo not given) | 66 | – |
| COc1cc(C=C2C(=O)c3ccccc3C2=O)cc(OC)c1O | 11 | – |
| COc1cc(C=C2C(=O)c3ccccc3C2=O)ccc1OCc1ccccc1 | 66 | – |
| COc1cc(C=C2C(=O)C=CC2=O)cc(OC)c1O | – | Activity (Sarcoma-180 [2]): 0% |
| O=C1C=CC(=O)C1=C/C=C/c1ccccc1 | – | Activity (Sarcoma-180 [2]): 0% |
| COc1cc(C=C2C(=O)c3ccccc3C2=O)ccc1O | 0 | – |

| SMILES | Activity (Sarcoma-180 [1]) [%] | other results |
| --- | --- | --- |
| COc1cc(/C=C2\CC/C(=C\c3cc(OC)c(OCc4ccccc4)c(OC)c3)C2=O)cc(OC)c1OCc1ccccc1 | 66 | – |
| O=C1C=CC(=O)C1=Cc1ccc(O)cc1 | – | Activity (Sarcoma-180 [2]): 0% |
| COc1cc(C=C2C(=O)C=CC2=O)cc(OC)c1OCc1ccccc1 | – | Activity (Sarcoma-180 [2]): 11% |
| O=C1C(=Cc2ccc(O)cc2)C(=O)c2ccccc21 | 66 | – |
| COc1cc(/C=C2\CCC/C(=C\c3cc(OC)c(O)c(OC)c3)C2=O)cc(OC)c1O | 66 | – |
| O=C1C(=C/C=C/c2ccccc2)C(=O)c2ccccc21 | 66 | – |
| COc1cc(/C=C2\CCC(C)/C(=C\c3cc(OC)c(OCc4ccccc4)c(OC)c3)C2=O)cc(OC)c1OCc1ccccc1 (stereo not given) | 66 | – |
| COc1ccc(C=C2C(=O)c3ccccc3C2=O)cc1OC | 41 | – |
| COc1cc(C=C2C(=O)c3ccccc3C2=O)cc(OC)c1OC | 41 | – |
| COc1cc(/C=C2\CCC/C(=C\c3ccc(OCc4ccccc4)c(OC)c3)C2=O)ccc1OCc1ccccc1 | 66 | – |
| O=C1CC(=O)c2ccccc21 | 11 | – |
| COc1cc(/C=C2\CCC(C)/C(=C\c3cc(OC)c(O)c(OC)c3)C2=O)cc(OC)c1O (stereo not given) | 66 | – |
| COc1cc(/C=C2\CC/C(=C\c3ccc(O)c(OC)c3)C2=O)ccc1O | 66 | – |
| COc1cc(C=C2C(=O)C=CC2=O)ccc1O | – | Activity (Sarcoma-180 [3]): 0% |
| COc1cc(/C=C/C=C2C(=O)c3ccccc3C2=O)ccc1O | 66 | – |
| COc1cc(/C=C2\CC/C(=C\c3ccc(OCc4ccccc4)c(OC)c3)C2=O)ccc1OCc1ccccc1 | 66 | – |
| COc1cc(/C=C2\CCC(C)/C(=C\c3ccc(O)c(OC)c3)C2=O)ccc1O (stereo not given) | 66 | – |
| COc1cc(/C=C2\CCC/C(=C\c3ccc(O)c(OC)c3)C2=O)ccc1O [CYCLOVALONE] | 66 | – |
| COc1ccc(C=C2C(=O)C=CC2=O)cc1O | – | Activity (Sarcoma-180 [2]): 0% |
| COc1cc(/C=C2\CC(C)C/C(=C\c3ccc(OCc4ccccc4)c(OC)c3)C2=O)ccc1OCc1ccccc1 (stereo not given) | 66 | – |
